From ChEMBL document CHEMBL5316289, “Structure-Based Rational Design of Small α-Helical Peptides with Broad-Spectrum Activity against Multidrug-Resistant Pathogens” (J Med Chem, 2023)
Activity calls are given as the source filed them. The rule behind the calls is not given here.

Tests used:
Cell membrane [1] = experiment: Disruption of cell membrane in methicillin resistant Staphylococcus aureus ATCC BAA 1556 assessed as increase in PI fluorescence intensity measured after 1 hrs by PI staining based flow cytometric analysis; assay type: subcellular
Procedure, shortened: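 Mid-log cells grown in Mueller Hinton broth, washed in 10 mM Tris pH 7.4, 10^7 CFU/mL, treated at MIC and 4× MIC for 1 h. Pelleted, washed, PI-stained for 15 min at 37 °C in the dark, then counted by flow cytometry for % PI-positive cells. PBS-treated cells as negative control, 10% Triton X-100 as positive control. Run in triplicate; two-tailed unpaired t-test.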

[2] = Antiproliferative activity human HEKa cells assessed as reduction in cell viability at 250 ug/ml incubated for 24 hrs by MTS assay; assay type: functional; details: dose 250 µg/ml
Procedure, shortened: (§1)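 Cells seeded at 10,000 per well 24 h before treatment. Media: MRC-5 and HEK293 in DMEM with 10% FBS; HepaRG in William's E with GlutaMAX; HEKa in Dermal Cell Basal medium plus keratinocyte growth kit. Peptide at 10–250 μg/mL in triplicate for 24 h, 37 °C, 5% CO2. MTS added for 2 h, then A490 read. Survival is blank-corrected OD as % of untreated control.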

Escherichia coli [3] = experiment: Antibacterial activity against Escherichia coli ATCC 25922 assessed as fold increase in MIC incubated for 24 hrs in presence of Ca2+ ions by CLSI based broth microdilution method; assay type: functional
Procedure, shortened: (§2)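 E. coli MICs by CLSI broth microdilution in cation-adjusted Mueller Hinton broth. […] Inoculum was 10^6 CFU/mL with 2-fold serial peptide dilutions, incubated 24 h at 37 °C. MIC is the lowest concentration inhibiting growth. Three independent assays, each in triplicate.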

Escherichia coli [4] = experiment: Bactericidal activity against […] Escherichia coli ATCC BAA 2452 assessed as inhibition of bacterial growth at MIC to 4 times of MIC by Time kill assay; assay type: functional, organism-based; details: time 4.0 hrs, TDE = time-dependent effect
Procedure, shortened: (§3)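 Aliquots taken every 30 min for 4 h and plated on agar for viable colony counts. Two independent experiments in triplicate.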

Cell membrane [5] = experiment: Disruption of cell membrane in Escherichia coli ATCC BAA-2452 assessed as cell membrane perturbation measured after 1 hrs by PI and DAPI double staining based fluorescence microscopic analysis; assay type: subcellular
Procedure, shortened: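 Mid-log E. coli ATCC BAA-2452 was washed three times in PBS (10 mM, pH 7.3). Cells at 10^7 CFU/mL were exposed to agent at MIC or 4× MIC for 1 h, then pelleted at 3000g and washed. Staining was PI for 15 min, then DAPI for 15 min, both at 37 °C in the dark. Untreated cells were processed alike. Imaged by fluorescence microscopy with 60× oil objective.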

MRC5 = experiment: Antiproliferative activity human MRC5 cells assessed as reduction in cell viability at 50 ug/ml incubated for 24 hrs by MTS assay; assay type: functional; details: dose 50 µg/ml; procedure, shortened: as §1
Escherichia coli [6] = experiment: Antibacterial activity against Escherichia coli ATCC 25922 assessed as fold increase in MIC incubated for 24 hrs in presence of Na+ ions by CLSI based broth microdilution method; assay type: functional; procedure, shortened: as §2
HEK293 = experiment: Antiproliferative activity human HEK293 cells assessed as reduction in cell viability at 50 ug/ml incubated for 24 hrs by MTS assay; assay type: functional; details: dose 50 µg/ml; procedure, shortened: as §1
Escherichia coli [7] = experiment: Antibacterial activity against Escherichia coli ATCC 25922 assessed as fold increase in MIC incubated for 24 hrs in presence of K+ ions by CLSI based broth microdilution method; assay type: functional; procedure, shortened: as §2
Staphylococcus aureus [8] = experiment: Antibacterial activity against methicillin resistant Staphylococcus aureus ATCC BAA 1556 assessed as fold increase in MIC incubated for 24 hrs in presence of Na+ ions by CLSI based broth microdilution method; assay type: functional
Procedure, shortened: (§4)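 CLSI broth microdilution. Overnight cultures diluted in cation-adjusted Mueller Hinton broth to 10^6 CFU/mL, mixed 1:1 with 2-fold serial peptide dilutions, 24 h at 37 °C. […] MIC is the lowest concentration inhibiting growth. Three independent assays in triplicate.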

Cell membrane [9] = experiment: Disruption of cell membrane in methicillin resistant Staphylococcus aureus ATCC BAA 1556 assessed as cell membrane perturbation measured after 1 hrs by DAPI and PI double staining based fluorescence microscopic analysis; assay type: subcellular
Procedure, shortened: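 Mid-log cells washed in PBS (10 mM, pH 7.3), 10^7 CFU/mL, treated at MIC and 4× MIC for 1 h. Pelleted and washed, then stained with PI for 15 min at 37 °C in the dark, then DAPI for 15 min at 37 °C in the dark. Untreated controls. Imaged by fluorescence microscopy, 60× oil objective.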

Staphylococcus aureus [10] = experiment: Antibacterial activity against methicillin resistant Staphylococcus aureus ATCC BAA 1556 assessed as fold increase in MIC incubated for 24 hrs in presence of Ca2+ ions by CLSI based broth microdilution method; assay type: functional; procedure, shortened: as §4
Staphylococcus aureus [11] = experiment: Induction of membrane morphological changes in methicillin resistant Staphylococcus aureus ATCC BAA 1556 assessed as cell surface wrinkling at 4 times of MIC measured after 1 hrs by FE-SEM analysis; assay type: functional, organism-based
Procedure, shortened: (§5)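 Methods give 30 min; legend gives 1 h. Washed, fixed in 4% glutaraldehyde in 0.2 M Na-cacodylate for 3 h, dehydrated through graded ethanol, dried with HMDS, Au/Pd-coated (~20 nm) and imaged by SEM. Untreated cells as control.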

Escherichia coli [12] = experiment: Bactericidal activity against […] Escherichia coli ATCC BAA 2452 assessed as inhibition of bacterial growth at 4 times of MIC incubated for 4 hrs by Time kill assay; assay type: functional; procedure, shortened: as §3
Staphylococcus aureus [13] = experiment: Induction of membrane morphological changes in methicillin resistant Staphylococcus aureus ATCC BAA 1556 assessed as cell surface roughening at 4 times of MIC measured after 1 hrs by FE-SEM analysis; assay type: functional, organism-based; procedure, shortened: as §5
Escherichia coli [14] = experiment: Induction of membrane morphological changes in Escherichia coli ATCC BAA-2452 assessed as cell surface blebs formation at 4 times of MIC measured after 1 hrs by FE-SEM analysis; assay type: functional, organism-based
Procedure, shortened: (§6)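 E. coli ATCC BAA-2452 grown to exponential phase in MHB at 37 °C with shaking, then diluted to 2 × 10^6 CFU/mL. […] Cells were PBS-washed and fixed 3 h in 4% glutaraldehyde in 0.2 M cacodylate. Then ethanol-dehydrated, HMDS-dried, Au/Pd-coated and imaged by FE-SEM. Untreated control.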

Staphylococcus aureus [15] = experiment: Induction of membrane morphological changes in methicillin resistant Staphylococcus aureus ATCC BAA 1556 assessed as cellular debris formation at 4 times of MIC measured after 1 hrs by FE-SEM analysis; assay type: functional, organism-based; procedure, shortened: as §5
Escherichia coli [16] = experiment: Induction of membrane morphological changes in Escherichia coli ATCC BAA-2452 assessed as cellular debris formation at 4 times of MIC measured after 1 hrs by FE-SEM analysis; assay type: functional, organism-based; procedure, shortened: as §6

| Substance | Activity (Cell membrane [1]) | Activity [2] | fold change (FC) (Escherichia coli [3]) | inhibition (Escherichia coli [4]) | Activity (Cell membrane [5]) | Activity (MRC5) | fold change (FC) (Escherichia coli [6]) | Activity (HEK293) | fold change (FC) (Escherichia coli [7]) | fold change (FC) (Staphylococcus aureus [8]) | Activity (Cell membrane [9]) | fold change (FC) (Staphylococcus aureus [10]) | Activity (Staphylococcus aureus [11]) | inhibition (INH) (Escherichia coli [12]) | Activity (Staphylococcus aureus [13]) | Activity (Escherichia coli [14]) | Activity (Staphylococcus aureus [15]) | Activity (Escherichia coli [16]) |
| --- | --- | --- | --- | --- | --- | --- | --- | --- | --- | --- | --- | --- | --- | --- | --- | --- | --- | --- |
| H-RWLRRWLRWWRR-NH2 | Dose-Dependent Effect | <30% | 2 | Tde | Dose-Dependent Effect | <60% | 2 | <60% | 2 | 2 | Dose-Dependent Effect | 2 |  |  |  |  |  |  |
| H-KWLKKWLKWWKK-NH2 | Dose-Dependent Effect |  | 2 | Tde | Dose-Dependent Effect | >75% | 2 | >75% | 2 | 2 | Dose-Dependent Effect | 2 | Active | 70% | Active | Active | Active | Active |
